From ChEMBL document CHEMBL4513216, “Probing the Open Global Health Chemical Diversity Library for Multistage-Active Starting Points for Next-Generation Antimalarials” (ACS Infect Dis, 2020)

Test: Toxicity liver stage against HepG2, at 10uM
Type: cell-based
Design: test concentration 10 uM, cell line HepG2-A16-CD81EGFP
Details: human, HepG2-A16-CD81EGFP cells; read-out: INHIBITION
How it was run: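 Uninfected HepG2-A16-CD81EGFP cells, 3 × 10^3 per well, 1536-well, plated on prespotted compound at 10 μM final, parasite-free screening media added to match infected plates; puromycin 10 μM positive, DMSO 0.5% negative; run in parallel with 48 h PbLuc assay at 37 °C, 5% CO2; viability by CellTiter-Glo luminescence, normalized to controls.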

| Structure (SMILES) | cytotoxicity at 10 µM [%] |
| --- | --- |
| Nc1ncncc1-c1noc([C@@H]2CCCN2Cc2cccnc2)n1 | -7.29 |
| Cc1cs/c(=N\C(=O)c2c3c(nc4onc(C)c24)CCC3)[nH]1 | 1.26 |
| O=S(=O)(C1CC1)N1CCO[C@H]2[C@H](OCC3CCCC3)CC[C@@H]21 | -5.58 |
| COCCO[C@H]1CCN(C(=O)c2ccno2)[C@H]1Cc1cnn(C)c1 | -5.45 |
| Cn1cc(S(=O)(=O)NCc2ccc(F)cc2)cn1 | 1.25 |
| O=C1CCOC[C@]2(CN(Cc3ccccc3)C[C@H]2c2ccccc2F)N1 | -1.02 |
| CC(=O)N1CCCC1c1nc(CN(C)C(=O)C(C)C)cc(N(C)C)n1 (stereo not given) | -2.62 |
| CS(=O)(=O)N[C@@H]1CN(Cc2ccc3ncccc3c2)C[C@H]1O | -4.34 |
| Cn1nccc1CN1CCOC(c2ccc(-c3cncnc3)cn2)C1 (stereo not given) | 3.27 |
| Cc1cc(Oc2ccccc2)nc(C2CCN(CCO)CC2)n1 | -1.99 |
| CN(C)c1ncc(CN2CCOC(C(=O)Nc3ccccc3)C2)cn1 (stereo not given) | -3.14 |
| O=C(N1CCOCC1)N1CCN(c2ccc(Cl)nn2)C(=O)C1 | 8.57 |
| COc1ncc(C(F)(F)F)c(C(=O)O)c1Cl | 16.7 |
| O=C(O)c1cc(NS(=O)(=O)c2ccccc2F)ccc1N1CCSCC1 | -5.27 |
| O=C(O)CCCc1ccc2c(c1)CC(=O)N2 | 1.51 |
| CC(C)CCC(=O)N1CCN(C(=O)c2ccc3nccn3c2)CC1 | 7.42 |
| O=C(c1cnc(NCc2sccc2Br)c(Cl)c1)N1CCCCC1 | 6.36 |
| CC(=O)N1CCCN(C(=O)NC(C)Cn2ccnc2)CC1 (stereo not given) | 4.52 |
| CN(C)c1cccc(C2CCCN2c2nc3c(cnn3C)c(=O)[nH]2)c1 (stereo not given) | 0.91 |
| Cc1cc(CN(C)C(=O)NC(C)Cc2ccc(O)cc2)no1 (stereo not given) | 4.93 |
| Cc1ccccc1CCCN(C)S(C)(=O)=O | 5.41 |
| COc1cccc(COCC(=O)NC(C(N)=O)c2ccccc2)c1 (stereo not given) | -3.73 |

| Structure (SMILES) | cytotoxicity at 10 µM [%] |
| --- | --- |
| COC(CNC(=O)c1ccoc1)c1cccc(Cl)c1 (stereo not given) | 3.3 |
| CCCc1noc(CCC(=O)N2CCN(C)CC2c2ccccc2)n1 (stereo not given) | -7.47 |
| CCCNC(=O)CNC(=O)c1scnc1C | 8.86 |
| CC(=O)NCC1CN(c2ccc3c(Cl)ccnc3c2F)CCO1 (stereo not given) | 5.29 |
| CC(=O)N1CCC[C@H]1C(=O)N(C)CCCOc1ccccc1 | -1.18 |
| Cn1cc(Br)cc(NC(=O)CC2CCC2)c1=O | -8.15 |
| CCN(Cc1nnsc1Cl)C(C)c1ccc(C#N)cc1 (stereo not given) | 18.9 |
| CC(C)Nc1cccc(CNC(=O)N2CCCC2)c1 | 1.98 |
| COc1ccccc1C(=O)N1CCC(O)(c2cccc(C)c2C)CC1 | 12.1 |
| O=C(CN1CCOC(Cn2cncn2)C1)NC(C1CC1)C1CC1 (stereo not given) | -49.5 |
| O=C(COCC1CC1)Nc1cc(-c2ccc(Br)s2)n[nH]1 | -155 |
| CCS(=O)(=O)CCN1CCN(C(C)c2cccnc2)CC1 (stereo not given) | 8.65 |
| O=C(Nc1nnn[nH]1)c1ccc(I)c(F)c1 | -2.56 |
| O=C(Nc1ccccn1)C1CCN(Cc2cc3c(cc2O)OCO3)CC1 | 7.19 |
| CCC(NC(=O)CNC(=O)OC)c1cc(F)ccc1F (stereo not given) | -5.03 |
| FC(F)(F)COc1ccc(CSCc2ccon2)cn1 | -4.52 |
| CC(=O)c1cccc(S(=O)(=O)N2CCC(c3noc(C)n3)CC2)c1 | 7.85 |
| Cc1csc(C2(NCc3csc(C4CC4)n3)CCCC2)n1 | 4.32 |
| COc1ccc(CNc2cccnc2-n2cccn2)cc1OC | 7.25 |
| CCC[C@@H](NC(N)=O)C(=O)N1CCc2c(Cl)cccc2C1 | 5.79 |
| N#Cc1ccc(CNCC2CCN(CCO)CC2)cc1 | -9.7 |
| CCS(=O)(=O)N1Cc2cncn2CC(C(=O)NCC2CC2)C1 (stereo not given) | -97.6 |

| Structure (SMILES) | cytotoxicity at 10 µM [%] |
| --- | --- |
| Cc1ccc(N2C[C@H]3OCC[C@H]3[C@H](C(=O)NCc3ccco3)C2)nn1 | -67.4 |
| COCC(=O)N1CCC2(CC1)CN(c1cncnc1)C(=O)CO2 | -78.6 |
| Cc1noc([C@@H]2CCO[C@@H]3CCN(Cc4cccs4)C[C@@H]32)n1 | -74.6 |
| CC(C)NC(=O)C1CN(C(=O)COc2ccccc2)CC12CCOCC2 (stereo not given) | -78.3 |
| CCc1nc(C)c(C(=O)N2CCNCC2C(=O)NCc2ccncc2)o1 (stereo not given) | -3.64 |
| Cc1cccc2cc(C(=O)N3CCC(F)(F)CC3)n(C)c12 | 3.76 |
| CCc1[nH]c2ccc(CNc3cncc(C(=O)N(C)C)n3)cc2c1C | 7.59 |
| CCCn1c(C)c(CC(=O)N[C@H](C)C(=O)OC)c2c1CC(C)(C)CC2=O | -2.06 |
| CC(C)CCn1cc(C(C(=O)O)N2CCC(c3ccncc3)CC2)cn1 (stereo not given) | 3.34 |
| COC[C@]1(O)CCN(C2CCN(c3ccc(OC)cc3)CC2)CC1(C)C | -3.17 |
| OCC1(O)CCN(c2ncccc2C(F)(F)F)CC1 | -13.6 |
| CC(=O)N[C@@H]1CN(C(=O)c2cnccn2)C[C@H]1c1ccc(C)cc1 | 6.62 |
| O=C(Nc1ccccc1CCO)c1cccc(CN2CC[C@H](O)C2)c1 | 8.77 |
| CC(=O)NCc1nc(CC(C)C)nn1-c1cccc(C)c1 | 6.54 |
| Cc1ccccc1C(CC(=O)NCC(N)=O)c1ccccc1 (stereo not given) | 5.17 |
| O=C1CC[C@H]2CN(Cc3cccnc3)CC[C@H]2N1CCc1c[nH]cn1 | -1.36 |
| O=C(c1ccc(S(=O)(=O)N2CCSCC2)cc1)N1CCCCCC1 | 13.9 |
| CN(Cc1cc(-c2ccncc2)no1)C(=O)[C@@H]1CSCN1C | -2.62 |
| Cc1ccc2c(C)c(C(=O)NCc3csc(N)n3)oc2c1 | -2.83 |
| O=C(NCC(O)c1cccc(F)c1)C1CCN(C(=O)C2CCC2)CC1 (stereo not given) | 4.43 |
| Cc1ccc(CCNc2nc(-c3ccncc3)nc3c2CCNCC3)o1 | -132 |
| COCCCN(Cc1cnc(-c2ccccn2)nc1)C1CCN(C)CC1 | -0.988 |

| Structure (SMILES) | cytotoxicity at 10 µM [%] |
| --- | --- |
| Cc1nc(NC(=O)C(C)N2CCN(c3ccccc3F)CC2)sc1C (stereo not given) | -0.879 |
| CCC(CO)N(Cc1ccccn1)C(=O)c1ccc(F)c(F)c1 (stereo not given) | -0.273 |
| CC(=O)N1CCN(Cc2ccc(Cl)c(F)c2)CC(O)C1 (stereo not given) | -1.48 |
| NC(=O)c1cccc(CC2CCN(C(=O)CO)C2)c1 (stereo not given) | -23.7 |
| Cc1ccc(C#N)c(N2CCC(c3nccn3Cc3cscn3)CC2)n1 | -6.96 |
| CC(=O)N1CCCCC1c1cc(C(=O)N2CCOCC2)[nH]n1 (stereo not given) | -3.68 |
| Cc1nnc(C(C)N2CCCN(Cc3ccc(C#N)cc3)CC2)o1 (stereo not given) | -11.1 |
| c1ccc(Cc2nnc(CN3CCCCC3Cn3cncn3)o2)cc1 (stereo not given) | -20.4 |
| NC(=O)C1CCCN(C(=O)c2cccc(OCc3cscn3)c2)C1 (stereo not given) | -7.98 |
| Cc1ccccc1-c1noc(CN2CCOC(Cn3cccn3)C2)n1 (stereo not given) | -5.04 |
| O=C(c1cnc2c(cnn2C2CCCC2)c1)N1CCN(CCO)CC1 | -17.2 |
| Cc1ccnn1-c1ccc(C(=O)N2CCCC(n3ccnc3)C2)cc1 (stereo not given) | -18.2 |
| O=C(Cc1n[nH]c2ccccc12)N1CCCC1Cn1cccn1 (stereo not given) | -14.7 |
| Cc1cc2n(n1)CC(CNCc1ccccc1Cn1cccn1)CN2 (stereo not given) | -13.3 |
| c1ccc(Cc2noc(CN3CCOC(Cn4cccn4)C3)n2)cc1 (stereo not given) | -6.67 |
| Cc1csc(C2CCCN(C(=O)c3c[nH]c(C)n3)C2)n1 (stereo not given) | -17 |
| COc1cc(C(=O)N2CCCC(c3cc(C)[nH]n3)C2)ccc1C (stereo not given) | -17.5 |
| CCOCC(O)CN1CCN(C(=O)C(C)(C)CC)CC1 (stereo not given) | -20.7 |
| O=C(c1cc2c(F)cccc2[nH]1)N1CCC(Nc2cccnn2)CC1 | -19.3 |
| COCCCNC(=O)N1CCCC(c2nncn2C)C1 (stereo not given) | -19.7 |
| Cc1nn(C)c(C)c1C1CCCN1Cc1noc(C2CC2)n1 (stereo not given) | -6.95 |
| N#Cc1ccccc1OCCN1CCC(N2CCNC2=O)CC1 | -8.58 |

| Structure (SMILES) | cytotoxicity at 10 µM [%] |
| --- | --- |
| CC(=O)N1CCCN(C(=O)c2csc(-c3ccc(C)cc3C)n2)CC1 | 20.8 |
| CCc1nc(C)ncc1C(=O)N1CCCC(n2nc(C)nc2C)C1 (stereo not given) | -8.47 |
| Cc1cc2n(n1)CC(CNCc1ccnc(-n3ccnc3C)c1)CN2 (stereo not given) | -4.95 |
| CCCOc1ccc(CNC(=O)N2CCC(C(N)=O)C2)cc1 (stereo not given) | -5.87 |
| CCn1cc(CN2CCCN(C(=O)c3sccc3C#N)CC2)cn1 | -6.41 |
| N#Cc1cccc(S(=O)(=O)NC2CCN(Cc3ccccc3)C2=O)c1 (stereo not given) | -7.18 |
| CCOC1CCCN(C(=O)c2cnc3c(cnn3C3CCCC3)c2)C1 (stereo not given) | -3.74 |
| Cc1ncsc1C(=O)NC1CCN(CCC(N)=O)CC1 | -10.2 |
| O=S(=O)(CCCN1CCCC1Cn1cccn1)c1ccccc1 (stereo not given) | -5.18 |
| COc1ccc(-c2cnc(N)nc2C2CCCNC2)cc1 (stereo not given) | -1.51 |
| COc1ccc(CN(Cc2ccccn2)Cc2cncn2C)cc1 | 9.65 |
| COCC1CN(C(=O)c2cccc(C)n2)Cc2nccn2C1 (stereo not given) | -103 |
| COc1ccc(CN2C[C@@H]3COC[C@]3(COc3cccnc3)C2)cc1 | -18.4 |
| O=C(NC1CC1)N1CCn2c(Cn3cccn3)cnc2C1 | -72.8 |
| Cc1nc(CN2CCC(O)(c3ccccc3F)CC2)c2ccccn12 | 2.45 |
| CCS(=O)(=O)N1CCc2c(COCCN(C)C)cncc2C1 | -104 |
| Cc1ccc(CN2C[C@@H](OCc3ccccn3)[C@H]3COC[C@H]32)o1 | -114 |
| O=C(c1cccnc1)N1CCN2C[C@H](OCc3ccccc3)C[C@H]2C1 | -75.2 |
| O=C(Cc1cccs1)N1C[C@@H]2CN(Cc3ccoc3)CCO[C@@H]2C1 | -70.8 |
| CN(C)C(=O)CN1C(=O)[C@@H]2CC[C@H]1CN(Cc1ccccc1C#N)C2 | 1.22 |
| O=c1c2c[nH]c(N3CCOCC3)nc-2cn1C1CCS(=O)(=O)C1 (stereo not given) | 3.41 |
| O=S(=O)(c1ccccc1)N1C2CCC(O)(CC2)C1CN1CCOCC1 (stereo not given) | -4.65 |
